Data as given in ChEMBL document CHEMBL4622927, “6,6'-Aryl trehalose analogs as potential Mincle ligands” (Bioorg Med Chem, 2020).
The source made the active and inactive calls. The rule behind the calls is not given here.

Assays:
PBMC = experiment: Induction of IL-6 production in human PBMC measured after 18 to 24 hrs at 0.01 to 100 uM by ELISA; format: functional, cell-based
Outline: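 Freshly Ficoll-isolated PBMCs from healthy adult donors, in RPMI with 5% autologous plasma and counted as viable cells by trypan blue, added to wells with compounds serially diluted in ethanol and dried on. Incubation 18–24 h at 37 °C/5% CO2. Supernatant IL-6 measured by ELISA, read at 450 nm; n=3 independent donors, mean ± SEM.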

[1] = molecular target: T1, C-type lectin domain family 4 member E (Homo sapiens) (UniProt Q9ULY5); experiment: Agonist activity at human Mincle receptor expressed in HEK cells cotransfected with NF-kappaB SEAP reporter gene assessed as increase in production of SEAP measured after 18 to 24 hrs by SEAP reporter gene-based spectrophotometric method; format: cell-based
T1 sequence (whole entry): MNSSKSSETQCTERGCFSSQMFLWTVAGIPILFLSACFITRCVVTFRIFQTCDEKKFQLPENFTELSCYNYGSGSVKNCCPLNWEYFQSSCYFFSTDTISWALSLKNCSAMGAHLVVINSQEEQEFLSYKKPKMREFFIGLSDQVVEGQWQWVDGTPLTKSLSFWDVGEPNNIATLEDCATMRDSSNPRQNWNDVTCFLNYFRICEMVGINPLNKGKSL
Outline: (§1)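 Compounds serially diluted in EtOH; 10x final concentration coated on well bottoms and solvent evaporated >1 h. HEK-Blue hMincle cells with NF-κB-driven SEAP reporter, grown in DMEM/10% FBS with blasticidin, puromycin and CLR selection, added at 3 × 10^5 cells/well. 18–24 h at 37 °C. HEK-Blue Detection, OD 620–655 nm, fold change over vehicle; n=3. HEK null cells as counter-screen.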

[2] = molecular target: T1, C-type lectin domain family 4 member E (Homo sapiens); experiment: Agonist activity at human Mincle receptor expressed in HEK cells cotransfected with NF-kappaB SEAP reporter gene assessed as increase in production of SEAP at 20 uM measured after 18 to 24 hrs by SEAP reporter gene-based spectrophotometric method; format: cell-based; outline: as §1

## O=C(OC[C@H]1O[C@H](O[C@H]2O[C@H](COC(=O)c3cc([N+](=O)[O-])cc([N+](=O)[O-])c3)[C@@H](O)[C@H](O)[C@H]2O)[C@H](O)[C@@H](O)[C@@H]1O)c1cc([N+](=O)[O-])cc([N+](=O)[O-])c1
PBMC
  Activity: Active

## O=C(OC[C@H]1O[C@H](O[C@H]2O[C@H](COC(=O)c3cc(C(F)(F)F)ccc3O)[C@@H](O)[C@H](O)[C@H]2O)[C@H](O)[C@@H](O)[C@@H]1O)c1cc(C(F)(F)F)ccc1O
PBMC
  Activity: inactive

## O=C(OC[C@H]1O[C@H](O[C@H]2O[C@H](COC(=O)c3ccccc3C(F)(F)F)[C@@H](O)[C@H](O)[C@H]2O)[C@H](O)[C@@H](O)[C@@H]1O)c1ccccc1C(F)(F)F
PBMC
  Activity: Active
[1]
  Activity: Dose-dependent effect

## COc1ccc(C(F)(F)F)cc1C(=O)OC[C@H]1O[C@H](O[C@H]2O[C@H](COC(=O)c3cc(C(F)(F)F)ccc3OC)[C@@H](O)[C@H](O)[C@H]2O)[C@H](O)[C@@H](O)[C@@H]1O
PBMC
  Activity: inactive
[1]
  Activity: Dose-dependent effect

## O=C(OC[C@H]1O[C@H](O[C@H]2O[C@H](COC(=O)c3cccc(C(F)(F)F)c3O)[C@@H](O)[C@H](O)[C@H]2O)[C@H](O)[C@@H](O)[C@@H]1O)c1cccc(C(F)(F)F)c1O
PBMC
  Activity: inactive

## COc1ccc(C(=O)OC[C@H]2O[C@H](O[C@H]3O[C@H](COC(=O)c4ccc(OC)cc4C(F)(F)F)[C@@H](O)[C@H](O)[C@H]3O)[C@H](O)[C@@H](O)[C@@H]2O)c(C(F)(F)F)c1
PBMC
  Activity: inactive

## O=C(Cc1ccccc1C(F)(F)F)OC[C@H]1O[C@H](O[C@H]2O[C@H](COC(=O)Cc3ccccc3C(F)(F)F)[C@@H](O)[C@H](O)[C@H]2O)[C@H](O)[C@@H](O)[C@@H]1O
[2]
  Activity: Active
PBMC
  Activity: inactive

## Cc1ccc(C(=O)OC[C@H]2O[C@H](O[C@H]3O[C@H](COC(=O)c4ccc(C)cc4C(F)(F)F)[C@@H](O)[C@H](O)[C@H]3O)[C@H](O)[C@@H](O)[C@@H]2O)c(C(F)(F)F)c1
PBMC
  Activity: inactive

## CCCCCCCCCCCCCCCCCCCCCC(=O)OC[C@H]1O[C@H](O[C@H]2O[C@H](COC(=O)CCCCCCCCCCCCCCCCCCCCC)[C@@H](O)[C@H](O)[C@H]2O)[C@H](O)[C@@H](O)[C@@H]1O
[1]
  Activity: Dose-dependent effect

## O=C(OC[C@H]1O[C@H](O[C@H]2O[C@H](COC(=O)c3c(C(F)(F)F)cccc3C(F)(F)F)[C@@H](O)[C@H](O)[C@H]2O)[C@H](O)[C@@H](O)[C@@H]1O)c1c(C(F)(F)F)cccc1C(F)(F)F
PBMC
  Activity: Active
[1]
  Activity: Dose-dependent effect
